Only some compounds are listed: those with a hit (about 4.9% of all), similar ones and a draw of the others.
STAT3 inh = IL-6 driven STAT3 reporter inhibitors, primary screen, U3A cells, luciferase, luminescence, MLSCN library | 190,000 tested, 0.89% active | inhibition, % at 5.5 µM | IL-6 STAT3-luciferase reporter; host cell line lacks STAT1;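 active = inhibition above the mean inhibition across all screened compounds plus 3 SD, cut at about 44% in these data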
APP 5'UTR act = activators of APP 5'UTR luciferase reporter, primary screen, SH-SY5Y cells | SH-SY5Y APP 5'UTR luciferase reporter, luminescence; zero percent = DMSO vehicle wells | activation, % at 2 µM | 190,000 tested, 1% active | AID 1276, 2008;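 active = activation above a set limit, based on mean plus 3 SD of controls, cut at about 140% in these data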
STAT1 inh = STAT1 signaling inhibitors, primary screen, cell-based, HTS, luciferase reporter; inhibition, % at 5.5 µM; 200,000 tested, 0.35% active; NIH 3T3 STAT1-luciferase reporter, IFN-gamma, luminescence;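 active = inhibition above a set limit, the mean inhibition across all tested compounds plus 3 SD, cut at about 34% in these data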
STAT3 activator = IL-6 driven STAT3 reporter potentiators, primary screen, U3A cells, luciferase, luminescence, MLSCN library | IL-6 STAT3-luciferase reporter; 100% = signal with IL-6 EC80 alone | activation (% of control), % at 5.6 µM | 190,000 tested, 0.91% active | AID 871, 2007;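 active = activation above the screen-wide mean of compound activation plus 3 SD, cut at about 130% in these data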
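Test system: STAT3-luciferase reporter U3A cells; Detection: reporter luminescence signal; Times: 1 h compound pre-exposure, 6 h IL-6 stimulation, 37 °C; Benchmarks: IL-6-only high control; Also added: IL-6 stimulus at 33 ng/mL final.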
STAT1 act = STAT1 signaling activators, primary screen, cell-based, HTS, luciferase reporter. NIH 3T3 STAT1-luciferase reporter, IFN-gamma, luminescence; 100% = IFN-gamma alone, no compound. AID 932, 2007. activation (% of control), % at 5.5 µM. 200,000 tested, 2.6% active;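 active = activation above the screen-wide mean activation plus 3 SD, cut at about 130% in these data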
NF-kB neuron act = activators of NF-kB expression in neurons, primary screen, cell-based, HTS; human neuronal cells, NF-kB reporter expression; hits give high values; fold change at 12.5 µM; 190,000 tested, 1.6% active; AID 1239, 2008; in the data active = fold change above about 3.3
Hits are given with their value; n = inactive; x = not tested or not shown.

SMILES	STAT3 inh	APP 5'UTR act	STAT1 inh	STAT3 activator	STAT1 act	NF-kB neuron act
Nc1cc2c(cc1C(=O)c1ccc(Cl)cc1)OCCO2	n	n	n	n	n	n
CCOC(=O)c1c(-n2cccc2)sc2c1CCCC2=O	n	n	n	n	n	n
C/C(=N\OCc1ccc(C#N)cc1)c1ccccc1	n	n	n	n	142.0	n
C=C(C)C1CC=C(C)/C(=N/NC(=O)c2ccoc2C)C1 (configuration not stated)	n	n	n	n	138	n
Cc1c(O)nc(SCC(=O)Nc2ccc3c4c(cccc24)CC3)n(-c2ccc(F)cc2)c1=O	n	n	n	n	n	n
COc1cccc(-n2nnc3c(=O)n(CC(=O)Nc4ccc(C)cc4)cnc32)c1	n	n	n	n	n	n
CC(C)(C)C(=O)Nc1nc(-c2ccc3c(c2)OCO3)cs1	n	157	n	n	139	5.7
C/C(=N\NC(=O)c1c(-c2ccccc2Cl)noc1C)c1cccc(NC(=O)C(C)C)c1	n	n	n	n	n	n
Clc1ccccc1N=C1NN=C(c2cccs2)CS1	n	183	n	n	143	4.3
CCOC(=O)c1ccc2nc(NC(=O)C(C)C)sc2c1	n	n	n	n	145	4.2
CC1Cc2ccccc2N1C(=O)CSc1nnc2n1C(C)(C)Cc1ccccc1-2 (configuration not stated)	n	n	n	n	n	n
COc1ccc(CNC(=O)C2CC(c3ccc(OC)cc3)=NO2)cc1 (configuration not stated)	n	n	n	n	n	n
O=C(Nc1ccc(Cl)cc1)C(c1ccccc1)N(CCO)CCO (configuration not stated)	n	n	n	n	n	4.3
CC(=O)c1cccc(NC(=O)c2ccc(C(=O)Nc3cccc(C(C)=O)c3)nc2)c1	n	n	n	n	n	n
COc1ccc2oc(=O)c(C(=O)Nc3cccc(C)c3)cc2c1	n	n	n	n	138	n
COc1ccc(CCN2C(=O)C3C4C=CC(C5CC45)C3C2=O)cc1OC (configuration not stated)	n	n	n	n	n	n
COc1ccc(OCCC(=O)Nc2nccs2)cc1	n	n	n	n	n	n
CC1CC1C(=O)OCC(=O)Nc1ccccc1Oc1ccccc1 (configuration not stated)	n	n	n	n	n	n
COc1cccc2cc(C(=O)N3CCCCC3C)c(=O)oc12 (configuration not stated)	n	n	n	n	n	n
O=C(Cc1nc2ccccc2[nH]1)c1ccc(Br)cc1	n	n	n	n	n	n
CCOC(=O)N1CCN(C(=O)c2ccc(NC(C)=O)cc2)CC1	n	n	n	n	n	n
CCOC(=O)c1ccc2ncc(-c3ccccc3)nc2c1	n	139	n	n	148	4.2
CCn1c(O)c(C=Nc2ccccc2)sc1=O	n	n	n	n	130	n
COc1cc(/C=N/n2c(C)n[nH]c2=S)ccc1OCc1ccc(F)cc1	n	n	n	n	129	n
O=C(CSCc1ccccc1F)NCc1ccccc1	n	n	n	n	133	n
SMILES	STAT3 inh	APP 5'UTR act	STAT1 inh	STAT3 activator	STAT1 act	NF-kB neuron act
Cc1noc(NS(=O)(=O)c2ccc(N/C=C\C(=O)c3ccc4c(c3)OCO4)cc2)c1C	n	n	n	n	n	n
O=C(Nc1ccccc1O)c1c(O)c2c([nH]c1=O)CCCC2	n	n	n	n	n	4.5
O=C(CCCOc1ccccc1)Nc1nccs1	n	n	n	n	n	n
CC(/C=N/N1CCN(c2ccccc2)CC1)=C\c1ccco1	n	n	n	n	137.8	3.64
O=[N+]([O-])c1c(C(Cl)Cl)nn(-c2ccccc2)c1N1CCCC1	n	n	n	n	n	n
Cc1c(-c2ccccc2)oc2c(C(=O)OCC(=O)Nc3ccc(C(N)=O)cc3)cccc2c1=O	n	n	n	n	n	n
O=C(O)CCn1c(=O)sc2ccccc21	n	n	n	n	n	n
CCOC(=O)c1c(C)[nH]c(C)c1C(=O)COC(=O)c1cc(OC)c(OC)cc1OC	n	n	n	n	n	n
COC(=O)/C(C#N)=C1/C=Cc2ccccc2N1	n	n	n	n	130	n
CC1=NN(C(N)=S)C(=O)C1N=Nc1ccccc1 (configuration not stated)	n	n	n	n	130	n

Screens: PubChem BioAssay, several laboratories
